Screening data: PubChem BioAssay, several laboratories
Jurkat viability = cytotoxicity toward Jurkat cells; hit rate 1.2% among 56,000; AID 463; inhibition, % at 4 µM; Jurkat E6.1 viability, ATP luminescence, 48 h;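 active means inhibition above the mean inhibition of all tested compounds plus 3 SD, cut at about 28% in these data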
HUVEC inhibit = human endothelial cell proliferation inhibition; viability, % at 10 µM (by protocol); HUVEC proliferation, CellTiter-Glo luminescence, 72 h; stronger effect = lower value; hit rate 1.1% among 86,000;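 active means viability at or below 30%; inactive means viability above 30%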;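 further: 100% = median luminescence of DMSO-only cell control wells on each plate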
PTK2B oligo ant = blocks oligomerization of human Pyk2 in cells. Q293 cells, Pyk2 FERM NanoBiT luminescence; stronger effect = lower value. z-score (the deposit names both 25 µM and 10 µM). hit rate 0.83% among 99,000. AID 1347419;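 active means Z-score of -3 or lower, scaled per plate to the spread of control and sample wells; inactive means z-score above -3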;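 further: negative z-score means lost luminescence so less FERM oligomerization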
Target sequence (Q14289 whole entry, looked up): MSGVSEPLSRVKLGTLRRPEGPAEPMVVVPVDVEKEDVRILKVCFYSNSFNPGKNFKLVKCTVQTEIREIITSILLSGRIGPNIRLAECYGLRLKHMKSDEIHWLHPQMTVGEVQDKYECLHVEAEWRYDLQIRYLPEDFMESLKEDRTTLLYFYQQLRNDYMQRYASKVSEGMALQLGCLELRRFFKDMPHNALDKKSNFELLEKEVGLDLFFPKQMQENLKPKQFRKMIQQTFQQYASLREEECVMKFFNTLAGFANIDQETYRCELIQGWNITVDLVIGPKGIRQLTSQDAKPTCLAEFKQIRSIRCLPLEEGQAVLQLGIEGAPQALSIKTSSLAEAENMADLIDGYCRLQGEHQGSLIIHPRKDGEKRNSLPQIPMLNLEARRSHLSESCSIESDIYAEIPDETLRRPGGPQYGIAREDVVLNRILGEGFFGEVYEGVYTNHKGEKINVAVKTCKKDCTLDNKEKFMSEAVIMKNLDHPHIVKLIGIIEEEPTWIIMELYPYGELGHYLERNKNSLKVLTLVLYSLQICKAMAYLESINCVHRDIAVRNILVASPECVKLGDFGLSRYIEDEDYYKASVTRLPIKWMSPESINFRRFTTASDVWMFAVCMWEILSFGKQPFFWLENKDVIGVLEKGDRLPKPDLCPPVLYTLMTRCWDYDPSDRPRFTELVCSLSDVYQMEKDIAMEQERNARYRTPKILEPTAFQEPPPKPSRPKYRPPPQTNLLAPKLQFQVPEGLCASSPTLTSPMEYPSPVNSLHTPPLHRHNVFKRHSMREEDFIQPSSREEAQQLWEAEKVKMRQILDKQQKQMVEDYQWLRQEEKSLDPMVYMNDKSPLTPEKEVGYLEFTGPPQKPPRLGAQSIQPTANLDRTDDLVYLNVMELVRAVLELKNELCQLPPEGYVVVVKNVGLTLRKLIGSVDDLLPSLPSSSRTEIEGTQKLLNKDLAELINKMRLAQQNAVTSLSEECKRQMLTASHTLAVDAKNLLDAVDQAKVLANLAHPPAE
cytoskel mod = alters cytoskeleton assembly in HUVEC cells. HUVEC TNFa F-actin phalloidin imaging, high content. inhibition, % at 2 µM. hit rate 0.18% among 91,000. AID 836;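 active means inhibition above the batch mean plus 3 SD and confirmed as a hit by visual image inspection, cut at about 30% in these data, passing the limit was not always enough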
Fibroblast inh = blocks proliferation of human lung fibroblasts; hit rate 1.1% among 85,000; viability, % at 10 µM; LL 47 human lung fibroblast viability, ATP luminescence; stronger effect = lower value;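 active means viability at or below 50% in the single dose screen; inactive means viability above 50%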;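 further: compound exposure lasted 72 h before the ATP readout; 100% = median luminescence of untreated cell-only wells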
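Test system: LL 47 human lung fibroblasts / Quantity: 1,150 cells in each well / Medium: IMEM growth medium with 15% fetal bovine serum / Incubation: 72 h compound exposure at 37 °C after overnight plating / Detection: CellTiter-Glo luminescence measuring cellular ATP / Read-out: % viability versus median cells-only luminescence / Benchmarks: cell-only wells, no compound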
H69AR growth 86K = blocks growth of human H69AR lung tumor cells; hit rate 6% among 85,000; H69AR lung tumor viability, ATP luminescence, 72 h; stronger effect = lower value; AID 598; viability, % at 10 µM;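 active means viability at or below 40%; inactive means viability above 40%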;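 further: multidrug resistant small cell line overexpressing MRP-1 efflux transporter; 100% = mean luminescence of untreated control wells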
Numbers without * were called inactive; nt = no result given. In the library only some 6% were active in any assay of this set; here they are far more common.

SMILES | Jurkat viability | HUVEC inhibit | PTK2B oligo ant | cytoskel mod | Fibroblast inh | H69AR growth 86K
O=C(CSc1ncnc2c1oc1ccccc12)Nc1nc2ccccc2s1 | nt | 16* | nt | 4 | 103 | 13*
CC(C)(C)C(=O)COC(=O)CNC(=O)c1ccc(Oc2ccccc2)cc1 | nt | 87 | 0.15 | -8 | 91 | 107
O=C(Nc1cc(Sc2ccccn2)cc([N+](=O)[O-])c1)c1ccc(Cl)cc1 | nt | nt | -3.7* | -10 | nt | nt
COc1ccc(CN(C(=O)c2ccc(-c3ccccc3)[nH]2)C(C(=O)NCC2CCCO2)c2ccc(C)o2)cc1 (centres undefined) | nt | nt | -1 | -21 | nt | nt
COc1ccccc1NC(=O)CSc1nc2n[nH]c(C)c2c(=N)n1-c1ccccc1Cl | nt | 73 | -2.9 | 1 | 82 | 52
CCOC(=O)Cc1csc(NC(=O)COc2ccc(N(C)S(=O)(=O)c3ccc(C)cc3)cc2)n1 | nt | 94 | -3.9* | -5 | 102 | 89
COc1ccc(-c2cc(-c3cccs3)c(C#N)c(SCC(=O)NCc3ccco3)n2)cc1 | 14 | 52 | -1.9 | nt | 57 | 22*
CC(CNC(=O)CC(C)(C)C)NC(=O)CC(C)(C)C (centres undefined) | nt | 88 | -0.13 | 2 | 91 | 102
Nc1[nH]nc2nc(N3CCOCC3)nc(-c3ccccc3)c12 | nt | 90 | -0.67 | 23 | 82 | 62
CCOC(=O)c1nnn(-c2nonc2N)c1CN1CCc2ccccc2C1 | -8 | 90 | 0.12 | 2 | 92 | 81
COc1ccccc1C(=O)Nc1nc(-c2ccc(S(=O)(=O)N3CCOCC3)cc2)cs1 | nt | 49 | -1.9 | -6 | 23* | 45
Cc1cc(NC(=O)c2cc(-c3ccncc3)nc3c(C)cccc23)no1 | 78* | 33 | -0.66 | -7 | 50 | 24*
CCOC(=O)c1ccccc1NC(=O)c1cn(CC)c2nc(C)ccc2c1=O | 1 | 105 | nt | nt | 93 | 104
Fc1ccc(Br)cc1C1C=C(c2ccc(Br)cc2)Nc2ncnn21 (centres undefined) | nt | 63 | -2.8 | 4 | 60 | 18*
COc1ccc(NC(=O)Cn2nnc(-c3ccccc3NC(=O)c3cccs3)n2)cc1 | -2 | 32 | -0.29 | -6 | nt | 7.5*
CCCn1c(N2CCN(C(=O)N3CCCCC3)CC2)nc2ccccc21 | 5 | 114 | 0.75 | 23 | 102 | 83
CN(C(=S)NC1=CCS(=O)(=O)C1)C1CCCCC1 | nt | 85 | 1.1 | 0 | 97 | 83
CCOC(=O)c1ccc(NC(=O)CCc2nc(-c3ccc(C)cc3)no2)cc1 | 14 | 30* | -0.78 | -14 | 95 | 84
COC(=O)c1ccc(C)c(NS(=O)(=O)c2ccc(C)c([N+](=O)[O-])c2)c1 | nt | nt | 0.53 | 20 | nt | nt
COc1cccc(NC(=O)COC(=O)c2cc(S(=O)(=O)N3CCOCC3)ccc2C)c1 | nt | nt | -2.9 | -9 | nt | nt
O=C(Nc1ccc2c(c1)OCCO2)c1cc(-c2ccccc2)nc2ccccc12 | nt | nt | -1.9 | 27 | nt | nt
COc1cc(NC(=S)NN2CCN(C)CC2)cc(OC)c1 | nt | nt | 0.19 | 5 | nt | nt
Cc1cc(C)c2ccc(C(=O)O)nc2c1O | nt | 83 | 0.48 | nt | 93 | 38*
O=c1oc2ccccc2cc1-c1nnc(-c2cccc(Br)c2)o1 | 0 | 99 | 1.4 | nt | 107 | 38*
COc1ccc(C2=CSC3=C(C(=O)c4cccc(S(=O)(=O)N(C)C)c4)CCN23)cc1 | nt | 94 | 0.18 | nt | 101 | 72
SMILES | Jurkat viability | HUVEC inhibit | PTK2B oligo ant | cytoskel mod | Fibroblast inh | H69AR growth 86K
O=C(NCc1cccc(F)c1)c1noc2c1CCCC2 | 60* | 83 | nt | nt | 78 | 40*
CCOc1ccccc1-c1nc(C(N)=O)c2[nH]c(=O)n(-c3cccc(C)c3)c2n1 | 0 | 91 | -1.8 | -2 | 94 | 33*
N#Cc1nc(N2CCCCC2)nc(N2CCOCC2)n1 | 42* | 100 | -0.13 | -2 | 81 | 85
Cc1cc(/N=C/C=C2\N(C)c3ccccc3C2(C)C)n(CCC#N)n1 | -1 | 84 | 1.9 | -21 | 92 | 20*
Cc1ccc(-c2nnc(SCC(C)C)n2C)cc1 | nt | 94 | 0.62 | -4 | 105 | 79
O=C(NCCOC12CC3CC(CC(C3)C1)C2)c1cccc(Br)c1 | nt | nt | -1.4 | -27 | nt | nt
COc1cccc(C(=O)N2CCN(S(C)(=O)=O)CC2)c1 | nt | 89 | -0.08 | nt | 104 | 102
CCOC(=O)c1[nH]c(C)c(C(=O)NCc2ccc(Cl)cc2)c1C | -3 | 79 | 0.27 | nt | 105 | 88
CCCCn1c(SCC(=O)N2CCN(c3ccccc3)CC2)nc2ccsc2c1=O | nt | 91 | -1.9 | -18 | 101 | 68
O=S1(=O)C=C(Sc2nnc(-c3ccccc3)o2)c2ccccc21 | 101* | 11* | -2.1 | nt | nt | 0.3*
COc1ccc(N=CC2=C(O)c3ccccc3C2=O)cc1 | nt | 83 | -0.5 | -12 | 104 | 35*
C=CCN(CC=C)c1cnn(-c2nc3ccccc3[nH]2)c(=O)c1Cl | nt | nt | -1.3 | -15 | nt | nt
O=C(c1c(F)cccc1F)N(Cc1ccccn1)C1CC1 | nt | 98 | 0.07 | -4 | 99 | 104
O=c1[nH]c(NCc2ccco2)nnc1Cc1ccccc1Cl | nt | 48 | 1.6 | -6 | 77 | 30*
COc1ccc(CC(=O)N2CCC(Nc3nc4ccccc4n3Cc3ccc(F)cc3)CC2)cc1 | nt | 71 | -0.47 | 10 | 89 | 21*
COc1ccccc1NC(=O)CN1CCN(CC(=O)Nc2ccc3c(c2)OCO3)CC1 | 4 | 94 | 0.71 | nt | 103 | 9.8*
O=C(CN(Cc1ccco1)C(=O)c1ccccc1)Nc1ccc(Cl)c(Cl)c1 | nt | nt | -3.7* | 6 | nt | nt
CCOC(=O)C1CCN(c2nc(-c3ccccc3)nc3c2oc2ccccc23)CC1 | 4 | 85 | -1 | 5 | 97 | 63
CSc1nc(N)nc(SCC(=O)Nc2ccc(Cl)cc2)c1C#N | nt | nt | -2.3 | 3 | nt | nt
O=C1C=C(Nc2ccc(Cl)cc2)CC(c2ccco2)C1 (centres undefined) | nt | 79 | -0.21 | -10 | 88 | 26*
Nn1c(SCC(=O)Nc2ccc(S(=O)(=O)N3CCCC3)cc2)nnc1C(F)(F)F | -4 | 93 | 2 | -1 | 103 | 92
CCn1nc(C(=O)OCC(=O)c2c[nH]c3ccccc23)c2ccccc2c1=O | -3 | 90 | -2.5 | -21 | 98 | 82
COc1ccc2c(c1)C1(Nc3ccccc3-c3nc4ccccc4n31)C(=O)N2C (centres undefined) | -1 | 88 | -3.1* | 14 | nt | 37*
COc1ccc(C(=O)N2CCN(C(=O)c3cc(OC)c(OC)c(OC)c3)CC2)cc1 | -8 | 89 | -0.37 | nt | 100 | 71
c1ccc(CN2CCN(c3nc(-c4ccccn4)nc4ccccc34)CC2)cc1 | nt | 14* | 2.6 | 8 | 45* | 3.2*
